How the values were obtained:
Format in all cases: functional
[1] = Cytotoxicity against human Hs578T cells assessed as growth inhibition after 48 hrs by SRB assay; conditions: Hs-578T
In short: (§1)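 NCI 60-cell panel; compounds passing a single-dose screen (10−5 M, 48 h) were tested at five 10-fold dilutions (10−4 to 10−8 M) with 48 h drug exposure. GI50 is the molar concentration giving 50% reduction in net cell growth relative to cell numbers on day 0.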

SW-620 = test: Cytotoxicity against human SW620 cells assessed as growth inhibition after 48 hrs by SRB assay; conditions: SW-620, 48 h
786-0 = test: Cytotoxicity against human 786-0 cells assessed as growth inhibition after 48 hrs by SRB assay; conditions: 786-0, 48 h; in short: as §1
MDA-MB-435 = test: Cytotoxicity against human MDA-MB-435 cells assessed as growth inhibition after 48 hrs by SRB assay; conditions: MDA-MB-435, 48 h; in short: as §1
SNB-19 = test: Cytotoxicity against human SNB19 cells assessed as growth inhibition after 48 hrs by SRB assay; conditions: SNB-19, 48 h; in short: as §1
M14 = test: Cytotoxicity against human M14 cells assessed as growth inhibition after 48 hrs by SRB assay; conditions: M14, 48 h; in short: as §1
IGROV-1 = test: Cytotoxicity against human IGROV1 cells assessed as growth inhibition after 48 hrs by SRB assay; conditions: IGROV-1, 48 h; in short: as §1
HT-29 = test: Cytotoxicity against human HT-29 cells assessed as growth inhibition after 48 hrs by SRB assay; conditions: HT-29, 48 h; in short: as §1
[2] = Cytotoxicity against human HCT116 cells assessed as growth inhibition after 48 hrs by SRB assay; conditions: HCT-116, 48 h; in short: as §1
DU-145 = test: Cytotoxicity against human DU145 cells assessed as growth inhibition after 48 hrs by SRB assay; conditions: DU-145, 48 h; in short: as §1
NCI-H226 = test: Cytotoxicity against human NCI-H226 cells assessed as growth inhibition after 48 hrs by SRB assay; conditions: NCI-H226, 48 h; in short: as §1
[3] = Cytotoxicity against human OVCAR3 cells assessed as growth inhibition after 48 hrs by SRB assay; conditions: OVCAR-3, 48 h; in short: as §1
MDA-MB-231 = test: Cytotoxicity against human MDA-MB-231 cells assessed as growth inhibition after 48 hrs by SRB assay; conditions: MDA-MB-231, 48 h; in short: as §1
[4] = Cytotoxicity against human HCT15 cells assessed as growth inhibition after 48 hrs by SRB assay; conditions: HCT-15, 48 h; in short: as §1
MOLT-4 = test: Cytotoxicity against human MOLT4 cells assessed as growth inhibition after 48 hrs by SRB assay; conditions: MOLT-4, 48 h; in short: as §1
COLO 205 = test: Cytotoxicity against human COLO205 cells assessed as growth inhibition after 48 hrs by SRB assay; conditions: COLO 205, 48 h; in short: as §1
[5] = Cytotoxicity against human OVCAR4 cells assessed as growth inhibition after 48 hrs by SRB assay; conditions: OVCAR-4, 48 h; in short: as §1
[6] = Cytotoxicity against human OVCAR8 cells assessed as growth inhibition after 48 hrs by SRB assay; conditions: OVCAR-8, 48 h; in short: as §1
SF-268 = test: Cytotoxicity against human SF268 cells assessed as growth inhibition after 48 hrs by SRB assay; conditions: SF-268, 48 h; in short: as §1
HCC 2998 = test: Cytotoxicity against human HCC2998 cells assessed as growth inhibition after 48 hrs by SRB assay; conditions: HCC 2998, 48 h; in short: as §1
[7] = Cytotoxicity against human PC3 cells assessed as growth inhibition after 48 hrs by SRB assay; conditions: PC-3, 48 h; in short: as §1
RXF 393 = test: Cytotoxicity against human RXF393 cells assessed as growth inhibition after 48 hrs by SRB assay; conditions: RXF 393, 48 h; in short: as §1
SK-OV-3 = test: Cytotoxicity against human SKOV3 cells assessed as growth inhibition after 48 hrs by SRB assay; conditions: SK-OV-3, 48 h; in short: as §1
CAKI-1 = test: Cytotoxicity against human Caki1 cells assessed as growth inhibition after 48 hrs by SRB assay; conditions: CAKI-1, 48 h; in short: as §1
BT-549 = test: Cytotoxicity against human BT549 cells assessed as growth inhibition after 48 hrs by SRB assay; conditions: BT-549, 48 h; in short: as §1
NCI-H23 = test: Cytotoxicity against human NCI-H23 cells assessed as growth inhibition after 48 hrs by SRB assay; conditions: NCI-H23, 48 h; in short: as §1
SF-295 = test: Cytotoxicity against human SF295 cells assessed as growth inhibition after 48 hrs by SRB assay; conditions: SF-295, 48 h; in short: as §1
K562 = test: Cytotoxicity against human K562 cells assessed as growth inhibition after 48 hrs by SRB assay; conditions: K562, 48 h; in short: as §1
NCI-H460 = test: Cytotoxicity against human NCI-H460 cells assessed as growth inhibition after 48 hrs by SRB assay; conditions: NCI-H460, 48 h; in short: as §1
HL-60(TB) = test: Cytotoxicity against human HL-60(TB) cells assessed as growth inhibition after 48 hrs by SRB assay; conditions: HL-60, 48 h
In short: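 NCI 60-cell panel, leukemia subpanel. Five-dose screen at 10-fold dilutions from 10−4 to 10−8 M with 48 h drug exposure. GI50 is the molar concentration giving 50% reduction in net cell growth compared with cell numbers on day 0.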

[8] = Cytotoxicity against human UACC62 cells assessed as growth inhibition after 48 hrs by SRB assay; conditions: UACC-62, 48 h
SK-MEL-5 = test: Cytotoxicity against human SK-MEL-5 cells assessed as growth inhibition after 48 hrs by SRB assay; conditions: SK-MEL-5, 48 h; in short: as §1
[9] = Cytotoxicity against human NCI-ADR-RES cells assessed as growth inhibition after 48 hrs by SRB assay; in short: as §1
A498 = test: Cytotoxicity against human A498 cells assessed as growth inhibition after 48 hrs by SRB assay; conditions: A498, 48 h; in short: as §1
KM12 = test: Cytotoxicity against human KM12 cells assessed as growth inhibition after 48 hrs by SRB assay; conditions: KM12, 48 h; in short: as §1
SF-539 = test: Cytotoxicity against human SF539 cells assessed as growth inhibition after 48 hrs by SRB assay; conditions: SF-539, 48 h; in short: as §1
SN12C = test: Cytotoxicity against human SN12C cells assessed as growth inhibition after 48 hrs by SRB assay; in short: as §1
TK-10 = test: Cytotoxicity against human TK10 cells assessed as growth inhibition after 48 hrs by SRB assay; conditions: TK-10, 48 h
RPMI-8226 = test: Cytotoxicity against human RPMI8226 cells assessed as growth inhibition after 48 hrs by SRB assay; conditions: RPMI-8226, 48 h; in short: as §1
SNB-75 = test: Cytotoxicity against human SNB75 cells assessed as growth inhibition after 48 hrs by SRB assay; conditions: SNB-75, 48 h
MCF7 = test: Cytotoxicity against human MCF7 cells assessed as growth inhibition after 48 hrs by SRB assay; conditions: MCF7, 48 h; in short: as §1
LOX IMVI = test: Cytotoxicity against human LOXIMVI cells assessed as growth inhibition after 48 hrs by SRB assay; in short: as §1
U-251 = test: Cytotoxicity against human U251 cells assessed as growth inhibition after 48 hrs by SRB assay; conditions: U-251, 48 h

COc1ccc2[nH]cc(/C=C(\C#N)c3cc(OC)c(OC)c(OC)c3)c2c1
GI50 [1]: 0.124 µM | GI50 (SW-620): 0.046 µM | GI50 (786-0): 0.085 µM | GI50 (MDA-MB-435): 0.027 µM | GI50 (SNB-19): 0.089 µM | GI50 (M14): 0.052 µM | GI50 (IGROV-1): 0.379 µM | GI50 (HT-29): 0.038 µM | GI50 [2]: 0.045 µM | GI50 (DU-145): 0.153 µM | GI50 (NCI-H226): 0.17 µM | GI50 [3]: 0.034 µM | GI50 (MDA-MB-231): 0.299 µM | GI50 [4]: 0.068 µM | GI50 (MOLT-4): 0.198 µM | GI50 (COLO 205): 0.051 µM | GI50 [5]: 1.35 µM | GI50 [6]: 0.148 µM | GI50 (SF-268): 2.14 µM | GI50 (HCC 2998): 0.119 µM | GI50 [7]: 0.054 µM | GI50 (RXF 393): 0.033 µM | GI50 (SK-OV-3): 0.056 µM | GI50 (CAKI-1): 0.072 µM | GI50 (BT-549): 0.348 µM | GI50 (NCI-H23): 0.101 µM | GI50 (SF-295): 0.042 µM | GI50 (K562): 0.044 µM | GI50 (NCI-H460): 0.037 µM | GI50 (HL-60(TB)): 0.059 µM | GI50 [8]: 0.059 µM | GI50 (SK-MEL-5): 0.036 µM | GI50 [9]: 0.037 µM | GI50 (A498): 0.025 µM | GI50 (KM12): 0.044 µM | GI50 (SF-539): 0.071 µM | GI50 (SN12C): 0.715 µM | GI50 (TK-10): 20.1 µM | GI50 (RPMI-8226): 0.241 µM | GI50 (SNB-75): 0.043 µM | GI50 (MCF7): 0.036 µM | GI50 (LOX IMVI): 0.074 µM | GI50 (U-251): 0.05 µM
